How the values were obtained:
Format in all cases: functional
SNB-19 = assay: Growth inhibition of human SNB19 cells
Summary of the method: (§1)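 NCI 60-human-tumour-cell-line primary in vitro screen. Each compound was tested eight separate times across three concentration ranges with upper limits of 10⁻⁴, 10⁻⁵ and 10⁻⁶ M. Each range used five 10-fold dilutions. GI₅₀, TGI and LC₅₀ were calculated from the concentration-response curves for each cell line, and averaged mean-graph values were constructed from them.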

NCI-H23 = assay: Growth inhibition of human NCI-H23 cells; summary of the method: as §1
HCT-15 = assay: Growth inhibition of human HCT15 cells; summary of the method: as §1
K562 = assay: Growth inhibition of human K562 cells; summary of the method: as §1
SK-MEL-5 = assay: Growth inhibition of human SK-MEL-5 cells; summary of the method: as §1
RXF 393 = assay: Growth inhibition of human RXF393 cells; summary of the method: as §1
NCI-H460 = assay: Growth inhibition of human NCI-H460 cells; summary of the method: as §1
OVCAR-8 = assay: Growth inhibition of human OVCAR8 cells; summary of the method: as §1
SNB-75 = assay: Growth inhibition of human SNB75 cells; summary of the method: as §1
ACHN = assay: Growth inhibition of human ACHN cells; summary of the method: as §1
COLO 205 = assay: Growth inhibition of human COLO205 cells; summary of the method: as §1
A498 = assay: Growth inhibition of human A498 cells; summary of the method: as §1
UACC-257 = assay: Growth inhibition of human UACC257 cells
Summary of the method: (§2)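 NCI 60-human-tumour-line in vitro primary screen. Each compound tested eight separate times over three concentration ranges (upper limits 10⁻⁴, 10⁻⁵ and 10⁻⁶ M), each range as five 10-fold dilutions. GI₅₀ (also TGI and LC₅₀) derived from the concentration-response curves, reported as averaged values per cell line (negative log₁₀).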

TK-10 = assay: Growth inhibition of human TK10 cells; summary of the method: as §2
MOLT-4 = assay: Growth inhibition of human MOLT4 cells; summary of the method: as §1
[1] = Growth inhibition of human 786-O cells; summary of the method: as §1
M19-MEL = assay: Growth inhibition of human M19-MEL cells; summary of the method: as §1
XF498 = assay: Growth inhibition of human XF498 cells; summary of the method: as §2
NCI-H522 = assay: Growth inhibition of human NCI-H522 cells; summary of the method: as §1
HT-29 = assay: Growth inhibition of human HT-29 cells; summary of the method: as §1
SF-295 = assay: Growth inhibition of human SF295 cells; summary of the method: as §1
HL-60 = assay: Growth inhibition of human HL-60(TB) cells; summary of the method: as §1
KM12 = assay: Growth inhibition of human KM12 cells; summary of the method: as §1
SR = assay: Growth inhibition of human SR cells; summary of the method: as §2
HOP-18 = assay: Growth inhibition of human HOP18 cells; summary of the method: as §1
DLD-1 = assay: Growth inhibition of human DLD1 cells; summary of the method: as §1
A549 = assay: Growth inhibition of human A549 cells; summary of the method: as §1
UO-31 = assay: Growth inhibition of human UO31 cells; summary of the method: as §2
SNB-78 = assay: Growth inhibition of human SNB78 cells; summary of the method: as §2
SK-OV-3 = assay: Growth inhibition of human SKOV3 cells; summary of the method: as §1
[2] = read-out: pLC50 (the source's name) (converted)

O=C1N[C@H]2[C@H](O)[C@H](O)[C@@H](O)C[C@@H]2c2cc3c(cc21)OCO3
GI50 (SNB-19): 41.7 nM
CC50 (SNB-19; [2]): 93300 nM
TGI (SNB-19; read-out: pTGI (converted)): 1000 nM
GI50 (NCI-H23): 53.7 nM
CC50 (NCI-H23; [2]): 6460 nM
TGI (NCI-H23; read-out: pTGI (converted)): 363 nM
GI50 (HCT-15): 85.1 nM
CC50 (HCT-15; [2]): 85100 nM
TGI (HCT-15; read-out: pTGI (converted)): 1200 nM
GI50 (K562): 46.8 nM
CC50 (K562; [2]): > 100000 nM
TGI (K562; read-out: pTGI (converted)): 1100 nM
GI50 (SK-MEL-5): 45.7 nM
CC50 (SK-MEL-5; [2]): 1200 nM
TGI (SK-MEL-5; read-out: pTGI (converted)): 209 nM
GI50 (RXF 393): 72.4 nM
CC50 (RXF 393; [2]): 2510 nM
TGI (RXF 393; read-out: pTGI (converted)): 417 nM
GI50 (NCI-H460): 38.9 nM
CC50 (NCI-H460; [2]): 52500 nM
TGI (NCI-H460; read-out: pTGI (converted)): 813 nM
GI50 (OVCAR-8): 70.8 nM
CC50 (OVCAR-8; [2]): 72400 nM
TGI (OVCAR-8; read-out: pTGI (converted)): 2290 nM
GI50 (SNB-75): 60.3 nM
CC50 (SNB-75; [2]): 24000 nM
TGI (SNB-75; read-out: pTGI (converted)): 437 nM
GI50 (ACHN): 81.3 nM
CC50 (ACHN; [2]): 11000 nM
TGI (ACHN; read-out: pTGI (converted)): 794 nM
GI50 (COLO 205): 53.7 nM
CC50 (COLO 205; [2]): 457 nM
TGI (COLO 205; read-out: pTGI (converted)): 200 nM
GI50 (A498): 229 nM
CC50 (A498; [2]): 9330 nM
TGI (A498; read-out: pTGI (converted)): 1100 nM
GI50 (UACC-257): 141 nM
CC50 (UACC-257; [2]): 45700 nM
TGI (UACC-257; read-out: pTGI (converted)): 1820 nM
GI50 (TK-10): 251 nM
CC50 (TK-10; [2]): > 100000 nM
TGI (TK-10; read-out: pTGI (converted)): 1910 nM
GI50 (MOLT-4): 44.7 nM
CC50 (MOLT-4; [2]): > 100000 nM
TGI (MOLT-4; read-out: pTGI (converted)): 1910 nM
GI50 ([1]; 786-0): 110 nM
CC50 ([1]; 786-0, read-out: pLC50 (the source's name) (converted)): 57500 nM
TGI ([1]; 786-0, read-out: pTGI (converted)): 2090 nM
GI50 (M19-MEL): 39.8 nM
CC50 (M19-MEL; [2]): 5250 nM
TGI (M19-MEL; read-out: pTGI (converted)): 513 nM
GI50 (XF498): 81.3 nM
CC50 (XF498; [2]): 20900 nM
TGI (XF498; read-out: pTGI (converted)): 724 nM
GI50 (NCI-H522): 37.1 nM
CC50 (NCI-H522; [2]): 3800 nM
TGI (NCI-H522; read-out: pTGI (converted)): 240 nM
GI50 (HT-29): 61.7 nM
CC50 (HT-29; [2]): > 100000 nM
TGI (HT-29; read-out: pTGI (converted)): 813 nM
GI50 (SF-295): 141 nM
CC50 (SF-295; [2]): 41700 nM
TGI (SF-295; read-out: pTGI (converted)): 912 nM
GI50 (HL-60): 32.4 nM
CC50 (HL-60; [2]): 30200 nM
TGI (HL-60; read-out: pTGI (converted)): 191 nM
GI50 (KM12): 46.8 nM
CC50 (KM12; [2]): 24000 nM
TGI (KM12; read-out: pTGI (converted)): 912 nM
GI50 (SR): 52.5 nM
CC50 (SR; [2]): 56200 nM
TGI (SR; read-out: pTGI (converted)): 3240 nM
GI50 (HOP-18): 158 nM
CC50 (HOP-18; [2]): 79400 nM
TGI (HOP-18; read-out: pTGI (converted)): 1700 nM
GI50 (DLD-1): 43.6 nM
CC50 (DLD-1; [2]): > 100000 nM
TGI (DLD-1; read-out: pTGI (converted)): 832 nM
GI50 (A549): 100 nM
CC50 (A549; [2]): > 100000 nM
TGI (A549; read-out: pTGI (converted)): 1290 nM
GI50 (UO-31): 100 nM
CC50 (UO-31; [2]): 44700 nM
TGI (UO-31; read-out: pTGI (converted)): 955 nM
GI50 (SNB-78): 87.1 nM
CC50 (SNB-78; [2]): 83200 nM
TGI (SNB-78; read-out: pTGI (converted)): 912 nM
GI50 (SK-OV-3): 91.2 nM
CC50 (SK-OV-3; [2]): > 100000 nM
